SMILES strings stand for the structures.

The species entered for one data set is Rattus norvegicus. Briefly: Compound was evaluated for antiinflammatory activity in granuloma bioassay and measured as body weight gain. Type of data set: functional. A digest of the protocol:
(§1)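 Male Sprague–Dawley rats (100–200 g), acclimated 1 week under controlled lighting. Each rat got one cotton pellet (35 ± 1 mg) loaded with 2 mg steroid in acetone and one vehicle pellet; controls got two vehicle pellets. Rats were killed 7 days later. Readouts: thymus and adrenal weights, initial/final body weight, plasma corticosterone by 3H radioimmunoassay of cardiac blood. Mean ± SEM, n=6, Student's t test.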
In turn, `C[C@]12C=CC(=O)C=C1CC[C@@H]1[C@@H]2[C@@H](O)C[C@@]2(C)[C@H]1CC[C@]2(O)C(=O)CO` [PREDNISOLONE] had a Body weight gain of 55 g.
For the molecule `CCCNC(=O)[C@@H](O)[C@@]1(O)CC[C@H]2[C@@H]3CCC4=CC(=O)C=C[C@]4(C)[C@H]3[C@@H](O)C[C@@]21C`, the Body weight gain was 56.7 g.
On the same count and under the same terms, with `CCNC(=O)[C@@H](O)[C@@]1(O)CC[C@H]2[C@@H]3CCC4=CC(=O)C=C[C@]4(C)[C@H]3[C@@H](O)C[C@@]21C` the figure was 54.7 g; with `CCNC(=O)[C@H](O)[C@@]1(O)CC[C@H]2[C@@H]3CCC4=CC(=O)C=C[C@]4(C)[C@H]3[C@@H](O)C[C@@]21C`, 45.7 g.

Another data set is filed under the species Rattus norvegicus. Briefly: Evaluated for antiinflammatory activity in granuloma bioassay and expressed as relative adrenal weight. The data set is classed as functional. In outline: as §1
Consider `C[C@]12C=CC(=O)C=C1CC[C@@H]1[C@@H]2[C@@H](O)C[C@@]2(C)[C@H]1CC[C@]2(O)C(=O)CO` [PREDNISOLONE], for which the Relative adrenal weight turned out to be 12.1 mg 100g-1.
In turn, `CCCNC(=O)[C@@H](O)[C@@]1(O)CC[C@H]2[C@@H]3CCC4=CC(=O)C=C[C@]4(C)[C@H]3[C@@H](O)C[C@@]21C` had a Relative adrenal weight of 14 mg 100g-1.

The species named for a further data set is Rattus norvegicus. Kind of data set: Evaluated for antiinflammatory activity in granuloma bioassay and expressed as relative thymus weight. The data set is classed as functional. In outline:
as §1
For the molecule `C[C@]12C=CC(=O)C=C1CC[C@@H]1[C@@H]2[C@@H](O)C[C@@]2(C)[C@H]1CC[C@]2(O)C(=O)CO` [PREDNISOLONE], the Relative thymus weight is on record as 110.2 mg 100g-1.
On the same count and under the same terms, to `CCCNC(=O)[C@@H](O)[C@@]1(O)CC[C@H]2[C@@H]3CCC4=CC(=O)C=C[C@]4(C)[C@H]3[C@@H](O)C[C@@]21C` belongs 161.7 mg 100g-1.

The species named for a further data set is Rattus norvegicus. Briefly: Tested for inhibition of formation of granulation tissue around the cotton pellet treated with steroid. Type of data set: functional. Also noted: concentration or dose not given beside the values. A digest of the protocol: (§2)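 Male Sprague–Dawley rats (100–200 g). Before implantation, the right cotton pellet (35 ± 1 mg) received 2 mg steroid in acetone and the left pellet vehicle only; controls had two vehicle pellets. After 7 days, pellets with granulation tissue were dried at 60 °C for 48 h and weighed. Net dry weight, mean ± SEM, n=6; % inhibition vs vehicle group.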
With `C[C@]12C=CC(=O)C=C1CC[C@@H]1[C@@H]2[C@@H](O)C[C@@]2(C)[C@H]1CC[C@]2(O)C(=O)CO` [PREDNISOLONE], the Inhibition was 60.6%.
In the case of `CCCNC(=O)[C@@H](O)[C@@]1(O)CC[C@H]2[C@@H]3CCC4=CC(=O)C=C[C@]4(C)[C@H]3[C@@H](O)C[C@@]21C`, the Inhibition came to 57.1%.
Still for that read-out and setting: with `CCNC(=O)[C@@H](O)[C@@]1(O)CC[C@H]2[C@@H]3CCC4=CC(=O)C=C[C@]4(C)[C@H]3[C@@H](O)C[C@@]21C` the figure was 23.1%; with `CCNC(=O)[C@H](O)[C@@]1(O)CC[C@H]2[C@@H]3CCC4=CC(=O)C=C[C@]4(C)[C@H]3[C@@H](O)C[C@@]21C`, 53.3%.

The species named for a further data set is Rattus norvegicus. Briefly: Compound was evaluated for antiinflammatory activity in granuloma bioassay and measured as plasma corticosterone weight. Type of data set: functional, organism-based. In outline: as §1
`C[C@]12C=CC(=O)C=C1CC[C@@H]1[C@@H]2[C@@H](O)C[C@@]2(C)[C@H]1CC[C@]2(O)C(=O)CO` [PREDNISOLONE] showed a Plasma corticosterone of 130 ng/mL.
`CCCNC(=O)[C@@H](O)[C@@]1(O)CC[C@H]2[C@@H]3CCC4=CC(=O)C=C[C@]4(C)[C@H]3[C@@H](O)C[C@@]21C` registered a Plasma corticosterone of 164 ng/mL.
The same measure, in the same setting: to `CCNC(=O)[C@@H](O)[C@@]1(O)CC[C@H]2[C@@H]3CCC4=CC(=O)C=C[C@]4(C)[C@H]3[C@@H](O)C[C@@]21C` belongs 288 ng/mL.
Regarding `CCNC(=O)[C@H](O)[C@@]1(O)CC[C@H]2[C@@H]3CCC4=CC(=O)C=C[C@]4(C)[C@H]3[C@@H](O)C[C@@]21C`, the Plasma corticosterone came to 280 ng/mL.

The species entered for a further data set is Rattus norvegicus. Briefly: Tested for inhibition of formation of granulation tissue around the cotton pellet treated with steroid and expressed as net dry weight. Type of data set: functional. In outline: as §2
Regarding `C[C@]12C=CC(=O)C=C1CC[C@@H]1[C@@H]2[C@@H](O)C[C@@]2(C)[C@H]1CC[C@]2(O)C(=O)CO` [PREDNISOLONE], the Net dry weight is on record as 30.7 mg.
For the molecule `CCCNC(=O)[C@@H](O)[C@@]1(O)CC[C@H]2[C@@H]3CCC4=CC(=O)C=C[C@]4(C)[C@H]3[C@@H](O)C[C@@]21C`, the Net dry weight is given as 33.4 mg.
The molecule `CCNC(=O)[C@@H](O)[C@@]1(O)CC[C@H]2[C@@H]3CCC4=CC(=O)C=C[C@]4(C)[C@H]3[C@@H](O)C[C@@]21C` returned a Net dry weight of 59.9 mg.
Take `CCNC(=O)[C@H](O)[C@@]1(O)CC[C@H]2[C@@H]3CCC4=CC(=O)C=C[C@]4(C)[C@H]3[C@@H](O)C[C@@]21C`: the Net dry weight is reported as 36.4 mg.

The species entered for another data set is Rattus norvegicus. Kind of data set: Tested for inhibition of formation of granulation tissue around the cotton pellet untreated with steroid. Type of data set: functional. Also noted: concentration or dose not given beside the values. A digest of the protocol: as §2
For the molecule `C[C@]12C=CC(=O)C=C1CC[C@@H]1[C@@H]2[C@@H](O)C[C@@]2(C)[C@H]1CC[C@]2(O)C(=O)CO` [PREDNISOLONE], the Inhibition is reported as 26.6%.
`CCCNC(=O)[C@@H](O)[C@@]1(O)CC[C@H]2[C@@H]3CCC4=CC(=O)C=C[C@]4(C)[C@H]3[C@@H](O)C[C@@]21C`: the Inhibition is reported as 39.1%.
As to `CCNC(=O)[C@@H](O)[C@@]1(O)CC[C@H]2[C@@H]3CCC4=CC(=O)C=C[C@]4(C)[C@H]3[C@@H](O)C[C@@]21C`, the Inhibition was -4.9%.
As for `CCNC(=O)[C@H](O)[C@@]1(O)CC[C@H]2[C@@H]3CCC4=CC(=O)C=C[C@]4(C)[C@H]3[C@@H](O)C[C@@]21C`, the Inhibition was found to be 26.7%.

The test system of a further data set is Rattus norvegicus. Kind of data set: Tested for topical antiinflammatory activity in the croton oil ear edema assay and was expressed as mean change in ear thickness of rats. The data set is classed as functional. In outline:
(§3)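 Male Sprague–Dawley rats (100–200 g), acclimated 1 week. Baseline ear thickness was measured. Steroid at 0.75 mg/ear went to both ears, then 30 min later 50 μL 5% croton oil in acetone. Thickness was remeasured at 5 h. Mean change ± SEM, n=5; % inhibition vs vehicle controls, Student's t test.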
Molecule `C[C@]12C=CC(=O)C=C1CC[C@@H]1[C@@H]2[C@@H](O)C[C@@]2(C)[C@H]1CC[C@]2(O)C(=O)CO` [PREDNISOLONE] gave a Mean change of 0.145 mm.
Turning to `CCCNC(=O)[C@@H](O)[C@@]1(O)CC[C@H]2[C@@H]3CCC4=CC(=O)C=C[C@]4(C)[C@H]3[C@@H](O)C[C@@]21C`, the Mean change turned out to be 0.353 mm.
As for `CCNC(=O)[C@@H](O)[C@@]1(O)CC[C@H]2[C@@H]3CCC4=CC(=O)C=C[C@]4(C)[C@H]3[C@@H](O)C[C@@]21C`, the Mean change came out at 0.305 mm.
`CCNC(=O)[C@H](O)[C@@]1(O)CC[C@H]2[C@@H]3CCC4=CC(=O)C=C[C@]4(C)[C@H]3[C@@H](O)C[C@@]21C` registered a Mean change of 0.302 mm.

The species entered for another data set is Rattus norvegicus. Kind of data set: Tested for inhibition of formation of granulation tissue around the cotton pellet untreated with steroid and expressed as net dry weight. Type of data set: functional. In outline: as §2
In turn, `C[C@]12C=CC(=O)C=C1CC[C@@H]1[C@@H]2[C@@H](O)C[C@@]2(C)[C@H]1CC[C@]2(O)C(=O)CO` [PREDNISOLONE] returned a Net dry weight of 58.2 mg.
The molecule `CCCNC(=O)[C@@H](O)[C@@]1(O)CC[C@H]2[C@@H]3CCC4=CC(=O)C=C[C@]4(C)[C@H]3[C@@H](O)C[C@@]21C` showed a Net dry weight of 48.3 mg.
With `CCNC(=O)[C@@H](O)[C@@]1(O)CC[C@H]2[C@@H]3CCC4=CC(=O)C=C[C@]4(C)[C@H]3[C@@H](O)C[C@@]21C`, the Net dry weight is recorded as 83.1 mg.
The molecule `CCNC(=O)[C@H](O)[C@@]1(O)CC[C@H]2[C@@H]3CCC4=CC(=O)C=C[C@]4(C)[C@H]3[C@@H](O)C[C@@]21C` came in with a Net dry weight of 58.1 mg.

For another data set, the system named is Rattus norvegicus. Kind of data set: Tested for topical antiinflammatory activity in the croton oil ear edema assay. The data set is classed as functional. More on the design: concentration or dose not given beside the values. A digest of the protocol:
as §3
Regarding `C[C@]12C=CC(=O)C=C1CC[C@@H]1[C@@H]2[C@@H](O)C[C@@]2(C)[C@H]1CC[C@]2(O)C(=O)CO` [PREDNISOLONE], the Inhibition is listed as 68.6%.
Same read-out and setting: to `CCCNC(=O)[C@@H](O)[C@@]1(O)CC[C@H]2[C@@H]3CCC4=CC(=O)C=C[C@]4(C)[C@H]3[C@@H](O)C[C@@]21C` belongs 23.6%.
Consider `CCNC(=O)[C@@H](O)[C@@]1(O)CC[C@H]2[C@@H]3CCC4=CC(=O)C=C[C@]4(C)[C@H]3[C@@H](O)C[C@@]21C`, for which the Inhibition came out at 33.8%.
For `CCNC(=O)[C@H](O)[C@@]1(O)CC[C@H]2[C@@H]3CCC4=CC(=O)C=C[C@]4(C)[C@H]3[C@@H](O)C[C@@]21C`, the Inhibition was found to be 34.6%.

Test system in a further data set: not listed separately
Briefly: Octanol- water partition coefficient was determined.
`C[C@]12C=CC(=O)C=C1CC[C@@H]1[C@@H]2[C@@H](O)C[C@@]2(C)[C@H]1CC[C@]2(O)C(=O)CO` [PREDNISOLONE] showed a Partition coefficient of 30.
Still for that read-out and setting: with `CCCNC(=O)[C@@H](O)[C@@]1(O)CC[C@H]2[C@@H]3CCC4=CC(=O)C=C[C@]4(C)[C@H]3[C@@H](O)C[C@@]21C` the figure was 16.3.

In general, Inhibition refers to the drop in the measured response relative to a control, in per cent.

The record behind these values is ChEMBL document CHEMBL1123844, “Synthesis of new antiinflammatory steroidal 20-carboxamides: (20R)- and (20S)-21-(N-substituted amino)-11 beta,17,20-trihydroxy-3,21-dioxo-1,4- pregnadiene” (J Med Chem, 1987).
